Screening results as filed in PubChem.
Sampled rows, rich in hits. Any-hit rate of the full collection: about 3.4%.
JNK3 blocker: JNK3 kinase activity inhibitors, primary screen, biochemical, human, purified enzyme; HTS; inhibition, % at 8 µM; 60,000 tested, 0.61% active; in the data active means inhibition above about 17%
ROCK2 inh: inhibitors of human ROCK2 kinase, primary screen, biochemical, high-throughput, luminescence | purified ROCK2, Kinase-Glo ATP depletion luminescence | 60,000 tested, 0.35% active | inhibition, % at 6 µM | Rho-associated protein kinase 2 (Homo sapiens), O75116;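 active means inhibition above the screen-wide mean inhibition plus 3 SD, cut at about 18% in these data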
RORa activator: activators of orphan receptor RORA, primary screen, cell-based, luminescence; Nuclear receptor ROR-alpha (Homo sapiens), P35398; CHO-K1 Gal4-RORA LBD luciferase reporter; percent increase over mock-subtracted basal signal; activation, % at 10 µM; 65,000 tested, 1.5% active;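 active means activation above the mean of all tested compounds plus 3 SD, cut at about 49% in these data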
Target sequence (P35398 whole entry, looked up, the tested form may be a part): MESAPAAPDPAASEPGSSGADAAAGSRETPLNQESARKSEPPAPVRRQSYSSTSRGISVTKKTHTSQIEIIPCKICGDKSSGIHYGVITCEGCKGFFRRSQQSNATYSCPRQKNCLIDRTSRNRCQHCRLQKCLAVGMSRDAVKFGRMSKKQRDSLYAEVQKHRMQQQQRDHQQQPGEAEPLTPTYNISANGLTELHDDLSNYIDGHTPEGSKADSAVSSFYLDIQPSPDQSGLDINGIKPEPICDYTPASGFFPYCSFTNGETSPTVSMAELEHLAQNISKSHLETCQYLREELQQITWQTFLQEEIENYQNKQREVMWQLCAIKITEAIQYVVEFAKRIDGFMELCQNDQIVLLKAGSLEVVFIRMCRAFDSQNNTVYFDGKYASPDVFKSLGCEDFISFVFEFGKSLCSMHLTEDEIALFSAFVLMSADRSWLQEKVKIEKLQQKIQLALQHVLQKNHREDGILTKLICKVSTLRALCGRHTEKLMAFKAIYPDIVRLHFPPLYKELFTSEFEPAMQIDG
SF1 activator: activators of human SF-1, primary screen, cell-based, CHO-K1, Gal4-SF-1 LBD, luciferase luminescence; AID 522, 2006; activation, % at 10 µM; 65,000 tested, 1.9% active; CHO-K1 Gal4-SF-1 LBD luciferase reporter; % increase over DMSO SF-1-specific signal;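 active means activation above the mean activation of all tested compounds plus 3 SD, cut at about 50% in these data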
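Material: Gal4–SF-1 LBD one-hybrid luciferase reporter in CHO-K1 cells | Amount: 4,000 cells per well | Compound dosing: 10 µM single point, 1% DMSO | Schedule: 20 h compound treatment, 37 °C | Measured by: SteadyLite luciferase luminescence | Evaluation: Percent activation versus DMSO | Control set: DMSO-treated SF-1-transfected cells as negative, DMSO-treated mock-transfected cells lacking SF-1 as background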
WNV NS2B-NS3 inh: inhibitors of WNV NS2B-NS3 protease, primary screen, biochemical, fluorogenic substrate | fluorogenic substrate Ex360/Em465; hits give low values | z-score (test concentration not listed) | Genome polyprotein (West Nile virus), P06935 | 65,000 tested, 0.18% active; in the data active means z-score below about -3
PKA inh: inhibitors of human PKA kinase activity, primary screen, biochemical, ATP-depletion luminescence, Kemptide substrate | AID 524, 2006 | 65,000 tested, 0.1% active | PKA Kemptide phosphorylation, Kinase-Glo ATP luminescence | inhibition, % at 6 µM | cAMP-dependent protein kinase catalytic subunit alpha (Homo sapiens), P17612;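 active means inhibition above the screen-wide mean inhibition plus 3 SD, cut at about 21% in these data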
Of the large screens only hits and unclear results are named; the others gave an inactive call.

O=C(c1cc(-c2cccs2)on1)N1CCCc2ccccc21	none
O=c1cc(NCc2ccco2)c2ccccc2o1	none (no result: JNK3 blocker, ROCK2 inh)
COC(=O)c1c(NC(=O)Cc2cccs2)sc(C)c1C	JNK3 blocker 18.5
O=C(Cn1cnc2ccccc2c1=O)Nc1ccc2c(c1)OCCO2	SF1 activator 59.1
Cc1ccc(C(=O)C(C)OC(=O)C2CC(=O)N(C3CCCCC3)C2)cc1 (stereo not given)	none
Cc1nc(N)sc1-c1nnc(SCC(=O)Nc2nccs2)n1C	none
Clc1ccc2nc(CSc3nnc(-c4c[nH]c5ccccc45)o3)cn2c1	none
O=C(Nc1ccc2sccc2c1)c1ccc(Cl)s1	SF1 activator 60
CCOC(=O)CSc1nc2cc(OC)ccc2cc1C#N	RORa activator 68, SF1 activator 104
Clc1ccc(-c2ccc(-c3nn4c(-c5ccco5)nnc4s3)o2)cc1	none
O=C(NCc1cccs1)c1csc2ccccc12	none
COc1cccc(C(=O)Nc2ncc3c(n2)CC(c2ccc(OC)cc2OC)CC3=O)c1 (stereo not given)	SF1 activator 57
CCn1c(Cn2nnc(-c3ccccc3)n2)nnc1SCC(=O)Nc1ccc(C(C)=O)cc1	RORa activator 60
CCN(CCCNC(=O)c1[nH]c(C)c(C(C)=O)c1C)c1ccccc1	none
Cn1c(OCc2ccc3c(c2)OCO3)nc2c1c(=O)n(Cc1cccc(Cl)c1)c(=O)n2C	none
CC1(C)CC(=O)c2sc(N3CCCCC3)nc2C1	none
O=C(CSc1nc2ccccc2o1)Nc1nc2ccccc2s1	SF1 activator 50
CCC(C)C(=O)N1CCc2cc(-c3csc(N)n3)ccc21 (stereo not given)	none
CCOC(=O)Cc1cc(=O)[nH]c(Nc2nc3ccccc3o2)n1	RORa activator 50
O=C(CCn1c(=O)oc2ccccc21)NCCCN1CCCC1=O	none
O=C(Nc1cccc(-c2nnc(-c3ccccc3)o2)c1)C1CCCCC1	RORa activator 49.3, SF1 activator 53.2
CCOC(=O)CCCc1sc(N)nc1-c1[nH]c(=O)[nH]c1C	JNK3 blocker 25
COc1ccccc1NC(=O)CSc1nnc(-c2ccc(C)cc2)o1	SF1 activator 57
CCCCOc1ccc(-c2nnn(C(C)(C)C(=O)OC)n2)cc1	none
COc1cc2c(cc1NC(=O)C1CCCO1)oc1ccccc12 (stereo not given)	RORa activator 58, SF1 activator 78
c1ccc2c(c1)CCCN2c1nc2ccccc2n2cnnc12	SF1 activator 54
O=C(Nc1cccc(Cl)c1)NC1CCCCC1	RORa activator 54, SF1 activator 59
O=C(Nc1ccc(NC(=O)c2ccco2)nc1)c1ccccn1	SF1 activator 52 (no result: JNK3 blocker, ROCK2 inh)
O=C(Nc1ccc(NC(=O)C23CC4CC(CC(C4)C2)C3)cn1)c1ccco1	SF1 activator 90
Cc1ccc(NC(=O)c2cnc3scc(C)n3c2=O)c(C)c1	none
COc1ccc(OCCSc2ncccn2)cc1	SF1 activator 56
CCC(C)(C(=O)NC1CCCCC1)N(C(=O)C1CCC(=O)N1)c1ccc(C)cc1 (stereo not given)	none (no result: JNK3 blocker, ROCK2 inh)
Cc1nc(-c2ccc3c(c2)OCO3)cs1	none (no result: JNK3 blocker, ROCK2 inh)
Cc1ccccc1-n1c(C)nnc1SCc1nc2ccccc2s1	RORa activator 58, SF1 activator 55
CN(Cc1nc2ccccc2c(=O)[nH]1)CC(O)COCc1ccco1 (stereo not given)	none
Cc1c(C(=O)OCC(C)C)[nH]c2c1C(=O)CC(c1ccco1)C2 (stereo not given)	none
Cn1c(SCc2nc3ccccc3s2)nnc1-c1cccs1	none
CC(C)OC(=O)CCC1(C(=O)O)CCC(=O)NC1 (stereo not given)	none
O=C(Nc1ccc(-c2cn3ccsc3n2)cc1)c1ccc(F)c(S(=O)(=O)N2CCOCC2)c1	SF1 activator 57
Nc1nc(N)c2sc3nc4c(cc3c2n1)CCC4	RORa activator 56.1, SF1 activator 57.1
Cc1ccc(Cl)cc1N1CCN(C(=O)c2cn(C)c(=O)c3c2c2ccccc2n3C)CC1	none
O=C(Nc1nccs1)c1ccc(COc2ccc(Cl)cc2)o1	none
